# Data taken from ChEMBL document CHEMBL3853316 (J Med Chem, 2016).
# How the values were obtained:
# [1] = Dissociation constant, pKa of the compound in methanol/water by spectrophotometric titration method; assay type: physicochemical
# [2] = Half life in rat liver microsomes; assay type: ADME
# [3] = Half life in human liver microsomes; assay type: ADME
# [4] = Oral bioavailability in dog at 1 mg/kg; assay type: ADME, organism-based, Canis lupus familiaris; details: in vivo
# Procedure, shortened: (§1)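 Dogs (n = 3) were dosed at 0.2 mg/kg iv and 1.0 mg/kg po for pharmacokinetic parameters.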
# [5] = Half life in dog liver microsomes; assay type: ADME, Canis lupus familiaris
# [6] = Half life in dog at 0.2 mg/kg, iv and 1 mg/kg, po; assay type: ADME, organism-based, Canis lupus familiaris; details: in vivo; procedure, shortened: as §1
# [7] = Clearance in dog at 0.2 mg/kg, iv and 1 mg/kg, po; assay type: ADME, organism-based, Canis lupus familiaris; details: in vivo; procedure, shortened: as §1
# [8] = Volume of distribution at steady state in dog at 0.2 mg/kg, iv and 1 mg/kg, po; assay type: ADME, organism-based, Canis lupus familiaris; details: in vivo, read-out: Vdss; procedure, shortened: as §1
pKa [1],half-life [2],half-life [3],bioavailability [4],half-life [5],half-life [6],clearance [7],Vd [8],SMILES
8.7,12 min,> 120 min,1%,110 min,,,,Cc1cc2ccc1[C@@H](C)COC(=O)Nc1ccc(S(=O)(=O)C3CC3)c(c1)CN(C)C(=O)[C@@H]2Nc1ccc2c(N)nccc2c1
,10 min,95 min,< 1%,7 min,360 min,11 mL/min/kg,4 L/kg,Cc1cc2ccc1[C@@H](C)COC(=O)Nc1ccc(S(=O)(=O)C3CC3)c(c1)CN(C)C(=O)[C@@H]2Nc1cc2ccnc(N)c2cc1F
7.1,1.9 min,45 min,40%,26 min,480 min,8 mL/min/kg,5 L/kg,Cc1cc2ccc1[C@@H](C)COC(=O)Nc1ccc(S(=O)(=O)C3CC3)c(c1)CN(C)C(=O)[C@@H]2Nc1ccc2c(N)ncc(F)c2c1
8,3.3 min,120 min,24%,39 min,480 min,13 mL/min/kg,8 L/kg,Cc1cc2ccc1[C@@H](C)COC(=O)Nc1ccc(S(=O)(=O)C3CC3)c(c1)CN(C)C(=O)[C@@H]2Nc1cc(F)c2c(N)nccc2c1
,37 min,130 min,22%,140 min,,,,Cc1cc2ccc1[C@@H](C)COC(=O)Nc1ccc(OC(F)(F)F)c(c1)CN(C)C(=O)[C@@H]2Nc1ccc2c(N)nccc2c1
